CHO parental Ca = ATP-evoked calcium signal inhibitors, parental CHO, primary screen, counter-screen for OX1R antagonist project, cell-based, fluorescence, Fluo-8 calcium dye | parental CHO-K1, ATP-induced calcium, Fluo-8 fluorescence | inhibition, % at 5.6 µM | 0.63% of 330,000 active;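 active means inhibition above that plate's mean sample inhibition plus 3 SD, cut at about 26% in these data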;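 further: 0% = ATP-challenged DMSO wells and 100% = DMSO wells without ATP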
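Test system: untransfected parental CHO cell line; also added: ATP stimulus; dosing: 5.6 µM, single dose; signal: calcium-sensitive Fluo-8 fluorescence; measure: percent inhibition of ATP-evoked calcium rise, normalized to controls; benchmarks: low control ATP plus DMSO, high control DMSO only; replication: one well per compound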
V1aR counter = agonists of human V1a receptor, primary screen, counter-screen for OXTR agonist project, fluorescence, CHO-V1R cells. Vasopressin V1a receptor (Homo sapiens), P37288. Fluo-8 calcium fluorescence, agonist mode; 0% DMSO, 100% 3 nM vasopressin. activation, % at 3 µM. 0.25% of 320,000 active;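 active means activation above the mean activation of all tested compounds plus 3 SD, per screening run, cut at about 20% in these data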;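 further: signal is peak over basal fluorescence ratio across a 100 second FLIPR read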
OX1R antag-1 = antagonists of human orexin 1 receptor (OX1R). Orexin/Hypocretin receptor type 1 (Homo sapiens), O43613. OX1R-expressing cells, FRET antagonist read-out. inhibition, % at 6.6 µM. 1.8% of 330,000 active. AID 485270, 2010; in the data active means inhibition mostly above about 38%, no sharp cut-off; inactive means mostly below about 40%;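 further: 0% = agonist challenge alone and 100% = reference antagonist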
OXTR ag = human OXTR agonists, primary screen, fluorescence, CHO-OTR cells, Fluo-8 calcium; 0.32% of 320,000 active; activation, % at 3 µM; Fluo-8 calcium fluorescence; normalized: DMSO 0%, oxytocin 100%; Oxytocin receptor (Homo sapiens), P30559; AID 2435, 2010;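 active means activation above the mean of all tested compounds plus 3 SD, cutoff set per screening run, cut at about 20% in these data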;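 further: peak over basal fluorescence ratio from a 100 s FLIPR kinetic read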
Target sequence (P30559 whole entry, looked up): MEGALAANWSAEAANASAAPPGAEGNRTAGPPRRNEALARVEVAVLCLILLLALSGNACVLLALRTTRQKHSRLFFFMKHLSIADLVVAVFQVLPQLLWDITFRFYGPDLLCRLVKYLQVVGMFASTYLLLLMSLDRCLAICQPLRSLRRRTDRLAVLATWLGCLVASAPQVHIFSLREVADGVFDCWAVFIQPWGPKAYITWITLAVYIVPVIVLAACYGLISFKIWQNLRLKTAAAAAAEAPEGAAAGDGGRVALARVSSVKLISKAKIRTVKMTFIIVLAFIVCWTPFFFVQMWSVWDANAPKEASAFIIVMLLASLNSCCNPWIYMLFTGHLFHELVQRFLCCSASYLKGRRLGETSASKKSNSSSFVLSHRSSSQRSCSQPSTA
OX1R antag-2 = OX1R (HCRTR1) antagonists, primary screen, fluorescence, CHO/OX1R cells, Fluo-8 calcium, orexin A | Orexin/Hypocretin receptor type 1 (Homo sapiens), O43613 | Fluo-8 calcium fluorescence | inhibition, % at 5 µM | 0.43% of 330,000 active;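 active means inhibition above its plate's threshold, mean inhibition of all tested compounds on the plate plus 3 SD, cut at about 37% in these data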;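 further: 0% = orexin A challenge wells and 100% = SB-334867-A antagonist wells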
OXTR potentiator = human OXTR potentiators, primary screen, fluorescence, CHO-OTR cells, Fluo-8 calcium; 0.061% of 320,000 active; Oxytocin receptor (Homo sapiens), P30559; activation, % at 3 µM; Fluo-8 calcium fluorescence, potentiator mode; 0% = oxytocin EC15, 100% = EC100;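 active means activation above that plate's cutoff, the mean activation of tested compounds plus 3 SD, cut at about 6.6% in these data, passing the limit was not always enough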;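 further: 100% uses oxytocin at 75 nM as the full agonist control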
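Measured by – Fluo-8 calcium dye fluorescence · Test system – human OTR in CHO cells · Dosing – one concentration, 3.0 µM compound · Controls – EC15 oxytocin alone as 0%, 75 nM oxytocin as 100% · Evaluation – normalized max/min fluorescence ratio, % activation · Timing – 6 min pre-incubation, 100 s read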
* hit, by the source's call. Compounds with a hit are over-represented: about 2.6% of the library has one in this group of screens.

SMILES	CHO parental Ca	V1aR counter	OX1R antag-1	OXTR ag	OX1R antag-2	OXTR potentiator
CN(C(=O)C1CCCN(c2ncnc3c2nc2n3CCCCC2)C1)c1cccc(Cl)c1 (centres undefined)	-20.2	7.5	40.3*	7.1	3.7	-15.9
COc1ccc(/C=N\NC(=O)c2cc(O)c(O)c(O)c2)cc1COc1ccc(C(=O)OCC(C)C)cc1	1.9	-0.6	9.4	-0.3	-15.3	-2.5
CCOC(=O)N1CCN(C(=O)c2ccc(Cn3c(=S)[nH]c4ccc(Br)cc4c3=O)cc2)CC1	-12.4	0.9	11.2	-1.0	-4.1	-1.1
Cc1ccc(NC(=O)CN2C(=O)NC(C)(CC(C)C)C2=O)c(Br)c1 (centres undefined)	-21.9	1.1	8.7	-1.2	-24.0	-5.4
COc1ccc(C(=O)c2sc(Nc3cccc(OC)c3)c(C(=O)Nc3cccc(C)c3C)c2N)cc1	60.0*	15.4	1.1	4.2	28.9	-19.9
CCOC(=O)c1nn(-c2cccc(OC)c2)c2nc(Nc3ccccc3)cc(=O)n12	93.5*	17.0	14.0	18.0	-5.2	-8.2
CC1=CC2=NC(=O)/C(=C/c3coc4ccc(Cl)cc4c3=O)C(=N)N2O1	38.7*	33.5*	6.7	55.4*	23.1	-19.1
CCn1cnc2cc(NCc3ccc(N(C)C)cc3)ccc21	-13.2	0.4	17.3	0.7	-13.2	-2.2
Cc1ccc(S(=O)(=O)N2[C@@H](c3ccccc3F)C(C(=O)O)=CC[C@H]2c2cccs2)cc1	28.5	0.8	19.7	0.0	10.9	-10.8
COc1ccc(-c2cc(=Nc3c(C)n(C)n(-c4ccccc4)c3=O)c3ccccc3o2)cc1	-9.9	-0.6	54.9*	-1.6	-12.2	-11.8
Cc1cc(Cl)ccc1OCC(=O)NNC(=O)C1CCN(c2ncnc3sc(C)c(C)c23)CC1	1.5	13.6	33.4*	6.9	20.7	-9.6
Cc1c(NC(=O)C2CCCN2S(=O)(=O)c2cccc3nsnc23)cccc1C(=O)O (centres undefined)	-10.4	-0.1	48.2*	-0.1	-13.0	-6.5
CN(C)c1ncc(S(=O)(=O)c2ccccc2)c(-c2ccc(Cl)cc2Cl)n1	4.4	-0.3	53.1*	-2.7	-13.4	-5.3
CCN(CC)S(=O)(=O)c1ccc(C(=O)Nc2ccc(Cc3ccncc3)cc2)cc1	84.6*	13.1	39.2*	14.9	81.7*	-22.0
Cc1cc(C(=O)COC(=O)C23CC4CC(CC(O)(C4)C2)C3)c(C)n1C	-10.3	1.1	4.1	1.7	-16.0	-4.5
O=C(Nc1ccccc1C(=O)N1CCNCC1)c1ccco1	-20.8	-0.2	19.2	-0.2	-2.6	-5.5
O=C(Nc1ccccc1)c1cc2ccc3ccccc3c2s1	-25.4	2.3	50.6*	-0.3	-2.8	-7.4
O=[n+]1c2c(n([O-])c3cc(F)c(N4CCCC4)cc31)CCCC2	4.6	11.7	52.5*	12.0	-0.3	-4.4
O=C(O)c1ccc(-c2ccc(/C=N/Nc3ccc([N+](=O)[O-])cc3)o2)cc1	64.0*	64.7*	-1.3	50.8*	77.0*	-33.2
Brc1ccc(CNc2cc3c(cc2Br)OCCO3)cc1	-18.8	1.0	11.8	-2.1	-16.8	-10.2
Clc1ccc2nc3c4ccccc4cnn3c2c1	-23.7	0.2	69.1*	-1.4	3.0	3.4
O=C(Cc1cccc2ccccc12)NNC(=O)c1ccc(Br)o1	-13.7	3.0	50.7*	0.2	13.8	-8.9
COC(=O)c1cc(OC)c(OC)cc1NC(=S)NC(=O)c1ccco1	-10.2	0.4	13.9	-0.8	-21.6	-4.4
COc1ccc(-c2cc(-c3ccco3)[nH]c(=O)c2C#N)cc1OC	2.5	0.6	72.7*	1.0	4.4	0.0
CCC(=O)N1CCN=C1SCc1cccc(C(F)(F)F)c1	-12.1	-0.5	3.5	-1.3	-27.8	4.4
SMILES	CHO parental Ca	V1aR counter	OX1R antag-1	OXTR ag	OX1R antag-2	OXTR potentiator
O=C(NC(=S)Nc1ccccc1OC(F)F)c1ccc2c(c1)OCO2	-7.9	0.8	9.2	0.8	4.0	-5.7
O=C(c1cc(Cl)ccc1O)N1CCN(S(=O)(=O)Cc2ccccc2)CC1	-7.0	7.1	6.9	9.1	-6.0	-10.5
CC(=O)N(Cc1c(C#N)c2ccccc2n1C)c1ccccc1	-12.2	0.0	14.4	-1.8	-20.9	-0.1
COc1ccccc1C(=O)NCC(=O)NCc1cc(=O)n(C)c(=O)n1C	11.4	0.2	11.9	1.1	0.5	-2.0
COC(=O)C1=C(C)N(Cc2ccccc2)C(=O)N[C@H]1c1cccc(C(F)(F)F)c1	-37.9	2.2	10.6	-1.3	-28.1	-17.0
CCCCSc1nc(C)cc(C)c1S(=O)(=O)c1ccccc1C	39.0*	1.0	5.1	-0.6	22.6	-13.7
O=C(NC(NC(=S)Nc1ccc(Cl)cc1Cl)C(Cl)(Cl)Cl)c1cccc([N+](=O)[O-])c1 (centres undefined)	40.9*	13.7	25.8	16.9	42.2*	-22.6
O=C(COc1ccc(Cl)cc1)OCC(=O)N1CCOCC1	-3.2	1.3	5.8	1.5	-3.2	0.3
O=C(Cn1nc(-c2ccccc2)ccc1=O)Nc1ccc(-n2cnnn2)cc1	-2.1	0.5	28.5	2.6	8.0	-1.7
O=C(NNC(=S)NC(=O)C12CC3CC(CC(C3)C1)C2)c1ccncc1	28.9	70.7*	-4.1	61.1*	43.8	-14.2
O=C(Nc1ccc(Cl)cc1)C1CCCN(C2=NS(=O)(=O)c3ccccc32)C1 (centres undefined)	-14.0	1.9	5.8	2.0	-16.8	1.9
CCCCC[C@H]1CN(Cc2ccccc2)C(=O)[C@@H]1CC(=O)NCc1ccc(OC)cc1	-20.4	2.0	-2.3	-1.8	-31.6	-0.4
COc1cccc(Nc2c([N+](=O)[O-])cncc2[N+](=O)[O-])c1	-6.6	0.4	75.9*	-0.3	-10.1	-5.8
COc1cc(-c2n[nH]c(=S)n2/N=C/c2cccn2C)cc(OC)c1OC	29.3	51.1*	1.9	72.5*	77.3*	-21.6
CC1(C)Cc2c(cnn2-c2ccccc2)C(NC(=O)CCN2CCCC2=O)C1 (centres undefined)	-15.1	-0.1	9.8	-0.1	-11.7	2.9
CCCN1C(=O)/C(=C/c2ccc(N3CCCC3)c(C)c2)NC1=S	87.0*	113.0*	22.2	112.2*	93.5*	-24.5
NC(=O)[C@@H]1CCCCNc2c(I)cc([N+](=O)[O-])cc2C(=O)N[C@@H](CCC(=O)O)C(=O)N[C@@H](CO)C(=O)N1	-7.6	0.7	40.7	-0.6	-0.4	-7.4
O=Cc1c(-[n+]2ccccc2)nc([O-])n1-c1ccccc1	-0.2	1.1	35.3	0.1	-16.3	-14.6

Compound activity as filed in PubChem BioAssay.
